# Bioassay records: PubChem BioAssay, The Scripps Research Institute Molecular Screening Center
# NPY-Y2 PAM-ag: human NPY-Y2 potentiation or agonism, primary screen; AID 1359; P49146; cells expressing NPY-Y2, potentiator/agonist read-out; 0.45% of 220,000 active; activation, % at 3.6 µM; in the data active = activation above about 27%;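 note: cells stimulated with NPY near EC25 plus isoproterenol at EC100; 0% = vehicle plus submaximal agonist and 100% = vehicle plus saturating agonist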
# Target sequence (P49146 whole entry, looked up): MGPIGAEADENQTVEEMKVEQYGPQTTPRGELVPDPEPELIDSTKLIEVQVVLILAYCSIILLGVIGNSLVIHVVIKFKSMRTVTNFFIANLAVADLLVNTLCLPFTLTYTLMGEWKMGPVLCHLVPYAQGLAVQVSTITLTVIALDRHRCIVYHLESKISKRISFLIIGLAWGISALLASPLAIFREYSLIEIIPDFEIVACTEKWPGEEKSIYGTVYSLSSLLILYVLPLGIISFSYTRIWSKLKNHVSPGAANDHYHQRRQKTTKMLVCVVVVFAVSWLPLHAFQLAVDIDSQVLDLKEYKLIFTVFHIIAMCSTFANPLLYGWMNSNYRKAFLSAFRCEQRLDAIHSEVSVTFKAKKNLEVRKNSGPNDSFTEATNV
# NPY-Y1 PAM-ag: human NPY-Y1 potentiation or agonism, primary screen. P25929. NPY-Y1 expressing cells, potentiator/agonist activation. activation, % at 3.6 µM. 0.37% of 220,000 active. AID 1304; in the data active = activation above about 33%, passing the limit was not always enough;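 note: cells stimulated with NPY at EC10 then isoproterenol at EC100; 0% = low agonist plus stimulus and 100% = saturating agonist plus stimulus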
# NPY Y1 blocker: NPY-Y1 (human) receptor antagonism. HEK293-CNG Y1 cells, membrane potential fluorescence; NPY at EC95, then isoproterenol. P25929. inhibition, % at 3.6 µM. 1% of 200,000 active;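 active = inhibition above the campaign mean inhibition of all tested compounds plus 3 SD, cut at about 20% in these data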;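 note: 0% = DMSO wells given NPY plus isoproterenol and 100% = isoproterenol alone without NPY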
#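 Material: HEK293 cells with Y1 receptor plus CNG channel; times: compound incubation 1 h at room temperature, readout 45 min post-stimulation; signal: fluorescence, membrane potential probe; read-out basis: fluorescence ratio normalized to % inhibition between controls; benchmarks: full-block control isoproterenol-only wells, zero-block control NPY plus isoproterenol wells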
# NPY-Y2 antag: antagonists of human neuropeptide Y receptor Y2 | NPY-Y2 expressing cells, antagonist mode | inhibition, % at 2.7 µM | AID 793 | 0.99% of 140,000 active; in the data active = inhibition above about 17%;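 note: 0% = vehicle with agonist challenge and 100% = reference antagonist with challenge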
# The depositor's hits bear a star; . = not tested or not shown. Most compounds without a hit are left out; they make up all but 1.8% or so of the library.
SMILES,NPY-Y2 PAM-ag,NPY-Y1 PAM-ag,NPY Y1 blocker,NPY-Y2 antag
CCOc1cc(/C=N/Nc2nc(-c3cccc(S(=O)(=O)N4CCCC4)c3)cs2)ccc1O,14,10,-5,-2
O=C(Nc1ccccc1)C1C2CCC3C(CCC21)C3(Cl)Cl (centres undefined),-17,-1,21*,14
CC(C)(C)c1cc(NCCCn2ccnc2)n2ncc(-c3ccc(Cl)cc3)c2n1,19,33,-4,-4
Cc1ccc(S(=O)(=O)Nc2ccc(Br)cc2/C=N/n2cnnc2)cc1,47*,49*,-18,1
COc1ccc(-c2cc(C(F)(F)F)nc(N3CCCCCC3)n2)cc1,-1,7,0,0
O=C(c1ccc2c(c1)OCO2)N(Cc1cccs1)C1(C(=O)NC2CCCCC2)CCCCC1,-13,-10,55*,37*
Cc1ccc(CN(Cc2cc3cccc(C)c3[nH]c2=O)C(=S)NCCCN(C)C)cc1,-30,-45,10,.
CCOc1ncccc1C(=O)Nc1cccc(Cl)c1Cl,-8,-19,6,.
O=C(c1ccc(S(=O)(=O)Nc2ccc(F)cc2)cc1)N1CCN(c2ccccn2)CC1,8,-3,-5,.
O=S(=O)(NC1=NCCC1)c1cccc(NC(=S)NCCc2ccccc2)c1,3,-1,-2,2
Cc1cc(Cl)ccc1NC(=O)CSc1nnc(Cc2cccs2)n1Cc1ccco1,-16,-17,23*,21*
CCOC(=O)N1CCN(CC(O)COc2ccccc2C(C)C)CC1 (centres undefined),59*,79*,-10,2
Cc1c(C(=O)O)sc2nc(CSc3ncc(C(F)(F)F)cc3Cl)[nH]c(=O)c12,-3,-2,.,.
COC(=O)CSc1nc(-c2ccccc2)cc(-c2ccco2)c1C#N,-22,8,23*,21*
CCC(CC)NC(=O)Cc1ccccc1OC,-2,16,2,0
C=CCc1ccccc1OCC(O)CNC(=O)c1ccccc1C(=O)O (centres undefined),92*,87*,.,.
COc1ccc(-c2cc(-c3ccccc3)c(C#N)c(S(C)=O)n2)cc1 (centres undefined),76*,72*,-18,-1
CC12CC(NC(=O)N1c1ccc(C(=O)N3CCN(c4ccccn4)CC3)cc1)c1ccccc1O2 (centres undefined),35*,52*,2,0
Cc1c(C(=O)N/N=C/c2cccnc2)sc(=S)n1C,54*,57*,8,1
COCCNC(=O)COc1cccc2c1OC(C)(C)C2,15,11,3,.
CCN(CC)c1ccc(C2=NNC(=O)CC2C)cc1[N+](=O)[O-] (centres undefined),-45,-85,64*,71*
CCOC(=O)N1C=CC=C[C@@H]2[C@@H](N3C(=O)c4ccccc4C3=O)C(=O)N21,-1,7,0,2
C/C(=N\N=C(/N)SC1CC(=O)N(c2ccccc2)C1=O)c1cccs1 (centres undefined),14,9,2,1
c1ccc(-c2nc(-n3nc4ccccc4n3)nc3ccccc23)cc1,-30,-18,-2,27*
COc1ccc(OCc2n(CC(=O)OC3CC(C)CCC3C(C)C)c3ccccc3[n+]2C)cc1 (centres undefined),-52,-105,.,.
SMILES,NPY-Y2 PAM-ag,NPY-Y1 PAM-ag,NPY Y1 blocker,NPY-Y2 antag
O=C(N/N=C/c1ccncc1)c1ccccc1OCc1ccc(Br)cc1,-54,-117,32*,43*
COc1ccc(F)cc1S(=O)(=O)N1CCC(C(N)=O)CC1,-5,4,2,1
CN(C1=C(NC(=O)c2ccc(Cl)cc2)C(=O)c2ccccc2C1=O)c1ccccc1,72*,56*,-20,-10
CN(C)CCCN(C(=O)/C=C/c1cccs1)c1nc2ccc(F)cc2s1,10,-9,9,.
COc1ccc(C(C(=O)NCC2CCCO2)N(C(=O)CNC(=O)c2cccs2)c2ccccc2C)cc1OC (centres undefined),-1,3,-4,.
COc1ccc(S(=O)(=O)Nc2ccc(F)cc2)cc1N(C)S(=O)(=O)c1ccc(Cl)cc1,30,12,-2,2
COC(=O)CCN(C(=O)c1cccc([N+](=O)[O-])c1)c1ccccn1,0,-1,-2,.
COCCNC(=O)C(c1cccs1)N(Cc1ccccc1)C(=O)Cn1nnc2ccccc21 (centres undefined),-12,1,5,0
COC(=O)c1cc(OC)c(OC)cc1NC(=O)c1cc(-c2ccccc2)nc2ccccc12,-5,-1,3,2
CCOC(=O)c1oc2cccc(OCC(O)CNC(C)C)c2c1C (centres undefined),105*,111*,-13,2
COc1ccc(OCc2nc(C#N)c(N3CCN(c4ccc(OC)cc4)CC3)o2)cc1,-19,-23,37*,25*
CCCCCn1c(=N)n(CC(O)COc2ccccc2OC)c2ccccc21 (centres undefined),-28,-76,25*,35*
O=C(C[n+]1ccc(-c2nnc3n2CCC3)cc1)c1ccc(Cl)cc1,-18,-5,8,1
Cc1cc(N/N=C/c2ccccc2Cl)nc(NCc2ccccc2)n1,-14,-72,25*,19*
Cc1ccc(NC(=O)C2CC(=O)N/C(=N/N=C/c3ccco3)S2)cc1C (centres undefined),-22,-26,2,2
COc1cccc(C2(O)CCN(C(=O)Cc3cccnc3)CC2)c1,3,6,3,3
O=C(Nc1ccc(CN2CCCCC2)cc1)c1cccc(Br)c1,56*,43*,2,5
Cc1ccc2c(c1)C(c1ccc([N+](=O)[O-])cc1)=NNC(c1ccc(Br)cc1)=N2,8,-2,25*,17*
N#Cc1c(C#N)c(O)c2ccccc2c1O,12,6,.,.
Cc1nn(C(C)(C)C)c(OC(=O)c2ccco2)c1Sc1ccccc1,12,0,3,6
CCOC(=O)C1=C(C)N(C)C(C)=C(C(=O)OCC)C1c1ccc(C(=O)OC)cc1,-13,-15,35*,25*
c1ccc(-c2ccccc2OCCCN2CCCC2)cc1,1,-1,17,6
O=C(O)c1nnn(-c2cccc(C(F)(F)F)c2)c1-c1ccccc1,-14,-8,.,.
Cc1ccc(-n2ncc(C(=O)Nc3ccc(Cl)cc3)c2C2CCNCC2)cc1C,-18,-14,20*,.
Cc1cccc(CN2C(=O)CCSc3ccc(Cl)cc32)c1,-8,0,11,9
SMILES,NPY-Y2 PAM-ag,NPY-Y1 PAM-ag,NPY Y1 blocker,NPY-Y2 antag
COc1ccc(N2CCN(c3oc(COc4ccccc4)nc3C#N)CC2)cc1,-12,1,39*,27*
CC(C)(C)NCC(O)COc1ccccc1C(C)(C)C (centres undefined),99*,108*,-12,4
Clc1ccc(COn2c(-c3ccc(Cl)cc3)nc3ccccc32)cc1,-149,-202,84*,61*
CCCCN1C2=NCCCN2c2ccccc21,9,17,4,1
Cc1cc(Nc2ncc(Cl)cc2Cl)n(-c2ccccc2C)n1,-1,-12,29*,20*
O=C(/C=C/c1cccc([N+](=O)[O-])c1)Nn1c(-c2ccccc2F)nc2ccccc2c1=O,-19,-89,46*,66*
